In assay [1] the target is T1, Sorbitol dehydrogenase (Homo sapiens, UniProt Q00796).
T1 sequence (Q00796 whole entry): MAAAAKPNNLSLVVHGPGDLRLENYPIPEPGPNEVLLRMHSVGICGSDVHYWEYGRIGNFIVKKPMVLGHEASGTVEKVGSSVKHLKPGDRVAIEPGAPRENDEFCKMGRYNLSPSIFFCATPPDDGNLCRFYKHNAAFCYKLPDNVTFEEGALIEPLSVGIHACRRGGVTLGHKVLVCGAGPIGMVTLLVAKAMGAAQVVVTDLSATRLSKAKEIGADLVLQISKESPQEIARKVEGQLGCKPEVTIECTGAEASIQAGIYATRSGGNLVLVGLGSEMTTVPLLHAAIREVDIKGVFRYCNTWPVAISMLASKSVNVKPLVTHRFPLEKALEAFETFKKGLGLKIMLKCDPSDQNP

For assay [2], the species on record is Rattus norvegicus. The assay can be described thus: Concentration required for 50% prevention of sciatic nerve fructose accumulation using acute model in streptozocin (STZ)-induced diabetic rats. It is filed as functional. The essentials:
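STZ diabetes was induced in male CD Sprague-Dawley rats (175-225 g) with 85 mg/kg iv (citrate, pH 4.5). Oral gavage doses were given 4, 7 and 24 h after STZ, and rats were killed at 28 h. Left sciatic nerve was extracted in 6% perchloric acid and neutralized. Fructose was assayed with FDH/resazurin for 60 min at room temperature (fluorescence). ED50 is expressed as total mg/kg/day.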

Assay [3] has as its system Rattus norvegicus. Put plainly: Concentration required for 50% ability to normalize elevated sciatic nerve fructose in reversal protocol using chronic model in streptozocin (STZ)-induced diabetic rats (in vivo). As to conditions: in the assay text read “90% ability” for “50% ability”. It is filed as functional. The method in brief: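 Diabetes was induced in male CD Sprague-Dawley rats (175-225 g) with STZ (85 mg/kg in 0.01 M citrate, pH 4.5) by tail vein. Oral gavage was given once daily from day 8 for 5 days. Rats were killed 4 h after the last dose (day 12). Left sciatic nerve fructose was measured in perchloric acid extract by FDH/resazurin fluorescence (ex 560, em 580 nm) against standards.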

pIC50: −log10 of the molar value.

A word on the pIC50: it is the IC50 on a negative log10 scale, so that one unit is a factor of ten. Compound `OCc1nccc(N2CCN(c3nsc4ccccc34)CC2)n1` gave a pIC50 in assay [1] of 7.19. The same measure, in the same setting: with `C[C@@H](O)c1nccc(N2CCN(c3nsc4ccccc34)CC2)n1` the figure was 7.92; with `C[C@@H](O)c1nccc(N2CCN(c3nc4ncccc4o3)CC2)n1`, 6.77. Same read-out and setting: with `C[C@@H](O)c1nccc(N2CCN(c3nc(C(F)(F)F)cc(C(F)(F)F)n3)CC2)n1` the figure was 6.72. On the same count and under the same terms, with `OCc1nccc(N2CCN(c3nc4ccccc4o3)CC2)n1` the figure was 6.72; with `Cc1cc(CO)nc(N2CCN(c3ccnc([C@@H](C)O)n3)C[C@H]2C)n1`, 6.85; with `C[C@@H](O)c1nccc(N2CCN(c3nc4ccncc4o3)[C@@H](C)C2)n1`, 7.64. In assay [1], `C[C@@H](O)c1nccc(N2CCN(c3cnc4ccccc4n3)[C@@H](C)C2)n1` had a pIC50 of 7.00. As usually defined, the ED50 is the midpoint of the dose-response relation. For `C[C@@H](O)c1nccc(N2CCN(c3ccnc(CCO)n3)CC2)n1`, in assay [2], the median effective dose (ED50) was found to be 1 mg/kg/day. This compound also gave a pIC50 in assay [1] of 7.40.

As to `C[C@@H](O)c1nccc(N2CCN(c3ccnc(CCO)n3)C[C@@H]2C)n1`, in assay [1], the negative-log IC50 (pIC50) was 7.23. Take `C[C@@H](O)c1nccc(N2CCN(c3nc4ccccc4o3)CC2)n1`: in assay [2], the ED50 stood at 12 mg/kg/day. For the same compound, the pIC50 in assay [1] is 7.46. On to `CC(C)c1cc(C(C)C)nc(N2CCN(c3ccnc([C@@H](C)O)n3)CC2)n1`, for which, in assay [1], the pIC50 was 7.14. As to `Cc1cc(CO)nc(N2CCN(c3ccnc([C@@H](C)O)n3)C[C@@H]2C)n1`, the ED90 in assay [3] was determined as 2 mg/kg/day. This compound had a pIC50 in assay [1] of 7.10.

Turning to `C[C@@H]1CN(c2ccnc(CCO)n2)C[C@H](C)N1c1ccnc([C@@H](C)O)n1`, the ED90 in assay [3] was 2 mg/kg/day. The compound also had a pIC50 in assay [1] of 8.00. As to `Cc1cc(C)nc(N2CCN(c3ccnc(CO)n3)CC2)n1`, the pIC50 in assay [1] was 7.03.

For `C[C@@H](O)c1nccc(N2CCN(c3nc4cccnc4o3)CC2)n1`, it took a dose of 0.5 mg/kg/day to reach the 50% effect level in assay [2] (ED50). Besides, in assay [1], the pIC50 was 7.49. On to `C[C@@H](O)c1nccc(N2CCN(c3nccc(-c4ccccc4)n3)CC2)n1`, for which the pIC50 in assay [1] was 7.17. For the compound `Cc1cc(C)nc(N2CCN(c3ccnc([C@@H](C)O)n3)CC2)n1`, in assay [2], it took a dose of 1.3 mg/kg/day to reach the 50% effect level (ED50). Further, the pIC50 in assay [1] is 7.64. `Cc1nc2ccccc2nc1N1CCN(c2ccnc([C@@H](C)O)n2)CC1` showed a negative logarithm of the IC50 (pIC50) in assay [1] of 8.10. As to `Cc1cc(CO)nc(N2C[C@@H](C)N(c3ccnc([C@@H](C)O)n3)[C@@H](C)C2)n1`, in assay [3], the ED90 amounted to 1 mg/kg/day. The same compound gave a pIC50 in assay [1] of 7.00. For the compound `Cc1cc(CO)nc(N2CCN(c3ccnc([C@@H](C)O)n3)[C@H](C)C2)n1`, the pIC50 in assay [1] was 6.77. In assay [1], `Cc1cc(CO)nc(N2CCN(c3ccnc([C@@H](C)O)n3)[C@@H](C)C2)n1` gave a negative logarithm of the IC50 (pIC50) of 6.70.

`OCc1nccc(N2CCN(c3ccc4ccccc4n3)CC2)n1` showed a pIC50 in assay [1] of 7.06. In assay [2], `Cc1cc(CO)nc(N2CCN(c3ccnc([C@@H](C)O)n3)CC2)n1` returned a 50% effective dose (ED50) of 0.5 mg/kg/day. Also, the negative logarithm of the IC50 (pIC50) in assay [1] was 7.70. In assay [1], `C[C@@H](O)c1nccc(N2CCN(c3cnc4cc(Cl)c(Cl)cc4n3)CC2)n1` had a negative-log IC50 (pIC50) of 6.92.

`Cc1cc(-c2ccccc2)nc(N2CCN(c3ccnc([C@@H](C)O)n3)CC2)n1` gave a pIC50 in assay [1] of 6.66. On to `C[C@@H](O)c1nccc(N2CCN(c3noc4ccccc34)CC2)n1`, for which the negative-log IC50 (pIC50) in assay [1] is 7.43. In the case of `C[C@@H]1CN(c2cnc3ccccc3n2)C[C@H](C)N1c1ccnc([C@@H](C)O)n1`, the ED90 in assay [3] worked out at 1 mg/kg/day. Besides, in assay [1], the negative-log IC50 (pIC50) was 6.74. Regarding `C[C@@H]1CN(c2nc3ccncc3o2)C[C@H](C)N1c1ccnc([C@@H](C)O)n1`, in assay [1], the pIC50 was 6.57. In assay [1], `C[C@@H](O)c1nccc(N2CCN(c3nccc4ccccc34)CC2)n1` gave a pIC50 of 7.47. This pIC50 lies 0.90 log units higher than the previous one. `Cc1cc(CO)nc(N2[C@H](C)CN(c3ccnc([C@@H](C)O)n3)C[C@@H]2C)n1`: the negative-log IC50 (pIC50) in assay [1] is 6.89. Turning to `Cc1ccnc(N2CCN(c3ccnc([C@@H](C)O)n3)CC2)n1`, the negative-log IC50 (pIC50) in assay [1] was 6.96. On the same count and under the same terms, then `C[C@@H]1CN(c2ccnc(CCO)n2)CCN1c1ccnc([C@@H](C)O)n1`, with 7.92; and `CCc1cc(CC)nc(N2CCN(c3ccnc([C@@H](C)O)n3)CC2)n1`, with 7.10. The compound `C[C@@H](O)c1nccc(N2CCN(c3nc4ccncc4o3)CC2)n1` returned a 50% effective dose (ED50) in assay [2] of 0.5 mg/kg/day. Also, in assay [3], the ED90 is 10 mg/kg/day. In assay [1], the pIC50 was 7.62. As for `OCc1nccc(N2CCN(c3ccnc(CO)n3)CC2)n1`, the negative-log IC50 (pIC50) in assay [1] is 6.59. The compound `C[C@@H](O)c1nccc(N2CCN(c3nc4cnccc4o3)CC2)n1` had a negative-log IC50 (pIC50) in assay [1] of 7.10.

In the case of `OCc1nccc(N2CCN(c3noc4ccccc34)CC2)n1`, the negative logarithm of the IC50 (pIC50) in assay [1] is 6.92.

`OCc1nccc(N2CCN(c3nccc4ccccc34)CC2)n1`: the pIC50 in assay [1] is 6.82.

Compound `Cc1cc(N2CCN(c3ccnc([C@@H](C)O)n3)CC2)nc(C)n1` registered a median effective dose (ED50) in assay [2] of 5 mg/kg/day. In assay [1], the negative logarithm of the IC50 (pIC50) is 7.51. As for `C[C@@H](O)c1nccc(N2CCN(c3cnc4ccccc4n3)CC2)n1`, in assay [2], the ED50 was determined as 1 mg/kg/day. Also, in assay [3], the ED90 is more than 20 mg/kg/day. Further, the negative logarithm of the IC50 (pIC50) in assay [1] was 7.44. `Cc1cc(N2CCN(c3ccnc(CO)n3)CC2)nc(C)n1` gave a negative logarithm of the IC50 (pIC50) in assay [1] of 6.85.

Compound `C[C@@H](O)c1nccc(N2CCN(c3ccc4ccccc4n3)CC2)n1` gave a pIC50 in assay [1] of 7.36. Compared with the last compound, the pIC50 is 0.51 log units higher. `CN(C)S(=O)(=O)N1CCN(c2ccnc(CO)n2)CC1` showed a negative-log IC50 (pIC50) in assay [1] of 6.62.

(Values after ChEMBL document CHEMBL1135813, “Orally-effective, long-acting sorbitol dehydrogenase inhibitors: synthesis, structure-activity relationships, and in vivo evaluations of novel heterocycle-substituted piperazino-pyrimidines” (J Med Chem, 2002).)
